The target of this assay is 20S proteasome (Homo sapiens, UniProt P28072+P28074+Q99436). Briefly: Proteasome-Glo luminescent assay in MCF-7 cells. The class given is cell-based. To be noted: MCF7, read-out: % Inhibition of 20S Proteasome / 20 μg/mL. The gist of the method:
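MCF-7 cells grown at 37°C, 5% CO2 in RPMI 1640 with 10% FBS, penicillin and streptomycin. Log-phase cells trypsinized, washed extensively, seeded at 7,500/well, incubated overnight. Test compound added in DMSO (final 0.2%), 2 h at 37°C. Luminescent read-out of proteasome chymotrypsin-like, trypsin-like or caspase-like activity. % inhibition versus solvent control. Bortezomib (5, 25 nM) was the positive control.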

In the case of `COC(=O)c1cccc(O)c1C(=O)c1c(O)cc(C)cc1O` [compound 1, moniliphenone], the inhibition at 20 µg/mL came to 1%.
As to `COC(=O)[C@]12Oc3c(c(O)cc4c3[C@@H]3C=C[C@]5(C4)C(=C(O)c4c(O)cc(C)cc4[C@@H]5OC(C)=O)C3=O)C(=O)[C@]1(O)C(=O)C=C[C@@H]2O` [compound 2, acremoxanthone D], the inhibition at 20 µg/mL worked out at 58%.
